Series [1] is classed as in vivo, athymic nude mice bearing MDA-MB-231 tumors. As to conditions: IP, Alexa 700-labelled KLAK PA. An outline of the steps: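 Female athymic nude mice carried orthotopic MDA-MB-231 mammary tumours. Dialysed Alexa 700-conjugated PA (20 mg/kg, 1.8 mM; 2.5 μg dye) was given ip, ± 27 mg/kg coassembled PEG PA. Plasma was collected by tail bleed or terminal cardiac puncture, spun 10 000 rpm for 10 min, and read on a plate reader. Paraformaldehyde-fixed tissues were imaged as average radiant efficiency; n = 6 per time point.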

The nature of series [2]: Cryogenic and conventional TEM of nanostructures. As to conditions: cryo-TEM. It counts as physicochemical. The essentials: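 For conventional TEM, samples were drop-cast on carbon-coated copper grids and stained with 2% aqueous uranyl acetate. For cryo-TEM, grids were blotted at 95% humidity and plunged into liquid ethane. Both were imaged at 100 keV.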
Series [3] is described as follows: 1H diffusion ordered spectroscopy. The class given is physicochemical. The following applies: DOSY, D2O, ambient temperature; 5 mM KLAK PA alone or 2.5 mM KLAK PA and 2.5 mM PEG PA. The essentials: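 Coassembled by dissolving each PA separately in HFIP, mixing at least 15 min, lyophilizing, redissolving in water and lyophilizing again. 1H DOSY at 600 MHz and ambient temperature in 99.9% D2O, at constant total PA of 5 mM (single PA) or 2.5 mM + 2.5 mM (mixed). 32 points were acquired with a 7 μs 90-degree pulse.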

Series [4] in a line: Complete blood count and metabolic profiling 24 h after PA administration. It counts as in vivo, mice. The following applies: 24 h after administration. An outline of the steps: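 Blood was drawn from mice 24 h after PA or PBS administration and sent to an external laboratory for complete blood count and metabolic profiling. Groups were compared by two-way ANOVA with Bonferroni post-tests.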

The nature of series [5]: Small angle X-ray scattering. The class given is physicochemical. As to conditions: 2 mM; -1 indicative of cylinders, -2 possibly bundling. An outline of the steps: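 Synchrotron SAXS used 15 keV X-rays from a double-crystal monochromator and an offset CCD to cover a wide angle range. Samples at 2 mM were held in 1.5 mm quartz capillaries; incident flux was about 10^12 photons/s. Intensity was plotted on a relative scale against q = (4π/λ) sin(θ/2).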

Experimental findings from publication PMC3458188 (ACS nano, 2012) are described below.

As to palmitoyl-A4G3(KLAKLAK)2 [KLAK PA], in series [1] (plasma fluorescence, mice), the observed plasma half-lives result is on record as “on the order of several hours”. The “tissue localization of fluorescence” value in series [1] (tumor bearing mice, IVIS) is “predominantly localized to liver and kidney”. For the same substance, in series [2], the fiber diameter entry is “roughly 10 nm” and the fiber length entry is given as “several hundred”. The “diffusion coefficient of KLAK PA (peak at 2.83 ppm)” value in series [3] is 0.69×10^−10 m^2/s. In addition, the alkaline phosphatase levels result in series [4] (compared with PBS treated controls) is recorded as “significantly lower”. The blood glucose levels entry in series [4] (mice) is listed as “significantly higher”. For the same substance, the “SAXS slope in the low-q range” value in series [5] is “approximately -2”.
